Source: ChEMBL document CHEMBL1142985, “Antineoplastic agents. 550. Synthesis of 10b(s)-epipancratistatin from (+)-narciclasine” (2007)
Converted amounts (≈) assume the structure as drawn.

Tests used:
Type in all cases: functional
[1] = system: P388; experiment: Growth inhibition of murine P388 cells after 48 hrs; conditions: Mus musculus, P388, 48 h; read-out: ED50 (the source's name)
Summary of the method: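 Mouse leukemia P388 cells held 24 h in 10% horse serum/Fisher medium, then incubated 48 h with serial compound dilutions. Cell numbers counted on a Coulter particle counter; ED50 taken as the concentration giving 50% growth inhibition.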

[2] = system: BXPC-3; experiment: Growth inhibition of human BXPC3 cells after 48 hrs; conditions: BXPC-3, 48 h
Summary of the method: (§1)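 NCI sulforhodamine B assay. Cells in 5% fetal bovine serum/RPMI1640 seeded, grown 24 h, then exposed to serial compound dilutions for 48 h. Fixed with trichloroacetic acid, stained with sulforhodamine B, optical density read on a plate reader. GI50 taken as the concentration causing a 50% reduction in net protein increase.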

[3] = system: MCF7; experiment: Growth inhibition of human MCF7 cells after 48 hrs; conditions: MCF7, 48 h; summary of the method: as §1
[4] = system: KM-20L2; experiment: Growth inhibition of human KM20L2 cells after 48 hrs; conditions: KM-20L2, 48 h; summary of the method: as §1
[5] = system: DU-145; experiment: Growth inhibition of human DU145 cells after 48 hrs; conditions: DU-145, 48 h; summary of the method: as §1
[6] = system: SF-268; experiment: Growth inhibition of human SF268 cells after 48 hrs; conditions: SF-268, 48 h; summary of the method: as §1
[7] = system: NCI-H460; experiment: Growth inhibition of human NCI-H460 cells after 48 hrs; conditions: NCI-H460, 48 h; summary of the method: as §1

Row | Structure (SMILES) | EC50 [1] [µg/mL] | GI50 [2] [µg/mL] | GI50 [3] [µg/mL] | GI50 [5] [µg/mL] | GI50 [7] [µg/mL] | GI50 [4] [µg/mL] | GI50 [6] [µg/mL]
1 | CC(=O)Oc1c2c(cc3c1C(=O)N[C@H]1[C@H](OC(C)=O)[C@H](OC(C)=O)[C@@H](OC(C)=O)[C@H](OC(C)=O)[C@@]31O)OCO2 | 8.9 (≈ 16.1 µM) | > 10 | > 10 | > 10 | > 10 | > 10 | > 10
2 | COC(=O)C(=O)Oc1c2c(cc3c1C(=O)N(C(=O)C(=O)OC)[C@H]1[C@H](OC(C)=O)[C@H](OC(C)=O)[C@@H](OC(C)=O)[C@H](OC(C)=O)[C@@]31OC(=O)C(=O)OC)OCO2 | > 10 | > 10 | > 10 | > 10 | > 10 | > 10 | > 10
3 | O=C1N[C@H]2[C@H](O)[C@H](O)[C@@H](O)[C@H](O)[C@H]2c2cc3c(c(O)c21)OCO3 | 0.14 (≈ 0.43 µM) | 0.32 (≈ 0.984 µM) | 0.27 (≈ 0.83 µM) | 0.21 (≈ 0.646 µM) | 0.23 (≈ 0.707 µM) | 0.31 (≈ 0.953 µM) | 0.26 (≈ 0.799 µM)
4 | CC(=O)Oc1c2c(cc3c1C(=O)N[C@H]1[C@H](OC(C)=O)[C@H](OC(C)=O)[C@@H](OC(C)=O)[C@H](O)[C@@]31O)OCO2 | 1.7 (≈ 3.34 µM) | 14.4 (≈ 28.3 µM) | 5.2 (≈ 10.2 µM) | 4.3 (≈ 8.44 µM) | > 10 | 3.6 (≈ 7.07 µM) | 9.9 (≈ 19.4 µM)
5 | O=C1N[C@H]2[C@H](O)[C@H](O)[C@@H](O)[C@H](O)[C@@H]2c2cc3c(c(O)c21)OCO3 [PANCRATISTATIN] | 0.017 (≈ 0.0523 µM) | 0.02 (≈ 0.0615 µM) | 0.023 (≈ 0.0707 µM) | 0.015 (≈ 0.0461 µM) | 0.032 (≈ 0.0984 µM) | 0.025 (≈ 0.0769 µM) | 0.014 (≈ 0.043 µM)
6 | CC(=O)O[C@@H]1[C@@H](OC(C)=O)[C@H](OC(C)=O)[C@H]2c3cc4c(c(O)c3C(=O)N[C@H]2[C@@H]1OC(C)=O)OCO4 | 0.2 (≈ 0.405 µM) | 1.8 (≈ 3.65 µM) | 2 (≈ 4.05 µM) | 1.4 (≈ 2.84 µM) | 1.3 (≈ 2.63 µM) | 1.8 (≈ 3.65 µM) | 3 (≈ 6.08 µM)
7 | O=C1N[C@@H]2C(=C[C@H](O)[C@@H](O)[C@H]2O)c2cc3c(c(O)c21)OCO3 [NARCICLASINE] | 0.0012 (≈ 0.00391 µM) | 0.0035 (≈ 0.0114 µM) | 0.0032 (≈ 0.0104 µM) | 0.0032 (≈ 0.0104 µM) | 0.0084 (≈ 0.0273 µM) | 0.0032 (≈ 0.0104 µM) | 0.0031 (≈ 0.0101 µM)
8 | CC(=O)O[C@H]1[C@@H](OC(C)=O)[C@@H]2NC(=O)c3c(cc4c(c3O)OCO4)[C@@]23OC(=S)O[C@H]3[C@@H]1OC(C)=O | > 1 | > 1 | > 1 | > 1 | > 1 | > 1 | > 1

More lines, main results first:

Row | EC50 [1] [µg/mL] | GI50 [2] [µg/mL] | GI50 [3] [µg/mL] | GI50 [5] [µg/mL] | GI50 [7] [µg/mL] | Structure (SMILES) | GI50 [4] [µg/mL] | GI50 [6] [µg/mL]
9 | > 10 | > 10 | > 10 | > 10 | > 10 | CC(=O)O[C@@H]1[C@@H](OC(C)=O)[C@H](O)[C@@]2(O)c3cc4c(c(O)c3C(=O)N[C@H]2[C@@H]1OC(C)=O)OCO4 | > 10 | > 10
10 | 0.013 (≈ 0.03 µM) | 0.011 (≈ 0.0254 µM) | 0.06 (≈ 0.138 µM) | 0.028 (≈ 0.0646 µM) | 0.033 (≈ 0.0761 µM) | CC(=O)O[C@@H]1[C@H](OC(C)=O)[C@@H](OC(C)=O)C=C2c3cc4c(c(O)c3C(=O)N[C@H]21)OCO4 | 0.051 (≈ 0.118 µM) | 0.16 (≈ 0.369 µM)
11 | 1.5 (≈ 3.04 µM) | 3.1 (≈ 6.28 µM) | 4.9 (≈ 9.93 µM) | 1.5 (≈ 3.04 µM) | 2.9 (≈ 5.88 µM) | CC(=O)O[C@H]1[C@@H](OC(C)=O)[C@@H]2NC(=O)c3c(cc4c(c3O)OCO4)[C@@]23OC(=O)O[C@H]3[C@@H]1OC(C)=O | 2.8 (≈ 5.68 µM) | 7.5 (≈ 15.2 µM)
12 | 0.027 (≈ 0.0568 µM) | 0.16 (≈ 0.337 µM) | 0.088 (≈ 0.185 µM) | 0.023 (≈ 0.0484 µM) | 0.28 (≈ 0.589 µM) | CC(=O)Oc1c2c(cc3c1C(=O)N[C@@H]1C3=C[C@H](OC(C)=O)[C@@H](OC(C)=O)[C@H]1OC(C)=O)OCO2 | 0.043 (≈ 0.0904 µM) | 0.055 (≈ 0.116 µM)
13 | > 1 | > 1 | > 1 | > 1 | > 1 | CC(=O)O[C@@H]1[C@@H](OC(C)=O)[C@H](O)[C@H]2c3cc4c(c(O)c3C(=O)N[C@H]2[C@@H]1OC(C)=O)OCO4 | > 1 | > 1
